Assay results from ChEMBL document CHEMBL4680065, “Pharmacophore-based screening of diamidine small molecule inhibitors for protein arginine methyltransferases” (RSC Med Chem, 2021).

What was measured:
[1] = target: Protein arginine N-methyltransferase 3 (Homo sapiens, UniProt O60678); assay: Inhibition of recombinant human His-tagged PRMT3 expressed in Escherichia coli BL21 (DE3) using biotin-labeled SMD1 as substrate incubated for 10 mins in presence of [3H]-SAM cofactor by scintillation proximity assay
Procedure, shortened: (§1)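 The inhibitor was serially diluted and added to the enzyme, [3H]-SAM and substrate mixture, and methylated substrate was quantified by scintillation proximity assay. Reactions were held at initial rate, with yield under 10% and substrate near Km. PRMT3, PRMT8 and G9a were His-tagged human proteins, and PRMT7 was GST-tagged, all expressed in E. coli and affinity-purified.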

[2] = target: T1, Histone-arginine methyltransferase CARM1 (Homo sapiens, UniProt Q86X55); assay: Inhibition of recombinant GST-tagged CARM1 (unknown origin) expressed in Escherichia coli using […] incubated for 120 mins in presence of [3H]-SAM cofactor by radioactive filter plate assay
T1 sequence (Q86X55 whole entry): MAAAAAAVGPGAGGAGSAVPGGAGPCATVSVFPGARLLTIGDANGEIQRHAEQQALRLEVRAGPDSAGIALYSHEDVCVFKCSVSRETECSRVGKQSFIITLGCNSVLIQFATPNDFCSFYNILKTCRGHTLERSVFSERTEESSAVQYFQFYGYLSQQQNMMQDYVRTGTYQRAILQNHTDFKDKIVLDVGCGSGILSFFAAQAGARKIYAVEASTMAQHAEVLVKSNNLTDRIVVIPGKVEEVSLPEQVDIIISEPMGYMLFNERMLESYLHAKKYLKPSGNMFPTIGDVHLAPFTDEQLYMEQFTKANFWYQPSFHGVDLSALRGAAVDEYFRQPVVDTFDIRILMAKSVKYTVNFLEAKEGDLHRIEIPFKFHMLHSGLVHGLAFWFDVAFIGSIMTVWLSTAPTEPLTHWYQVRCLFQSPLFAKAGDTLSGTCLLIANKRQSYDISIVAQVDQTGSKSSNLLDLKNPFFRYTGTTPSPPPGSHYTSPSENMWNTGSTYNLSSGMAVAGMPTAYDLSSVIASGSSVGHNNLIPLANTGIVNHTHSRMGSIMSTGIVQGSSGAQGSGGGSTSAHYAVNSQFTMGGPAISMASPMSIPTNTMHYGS

[3] = target: PRMT5/MEP50 complex (Homo sapiens, UniProt O14744); assay: Inhibition of PRMT5/MEP50 (unknown origin) using biotin-labeled histone H4-20 peptide as substrate incubated for 8 mins in presence of [3H]-SAM cofactor by scintillation proximity assay; assay type: protein-complex assay
Procedure, shortened: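 Part of a methyltransferase selectivity panel. Test compound was serially diluted into a mixture of enzyme, [3H]-SAM cofactor and substrate. Methylated substrate was quantified by scintillation proximity assay. Reactions were held at initial-rate conditions with substrate turnover under 10%, and substrate concentrations were near Km.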

[4] = target: Protein arginine N-methyltransferase 8 (Homo sapiens, UniProt Q9NR22); assay: Inhibition of recombinant His-tagged human PRMT8 expressed in Escherichia coli BL21 (DE3) using biotin-labeled histone H4-20 peptide as substrate incubated for 8 mins in presence of [3H]-SAM cofactor by scintillation proximity assay; procedure, shortened: as §1
[5] = target: T2, Histone-lysine N-methyltransferase EHMT2 (Homo sapiens, UniProt Q96KQ7); assay: Inhibition of recombinant His-tagged human G9a expressed in Escherichia coli BL21 (DE3) using biotin-labeled histone H3-20 peptide as substrate incubated for 30 mins in presence of [3H]-SAM cofactor by scintillation proximity assay; procedure, shortened: as §1
T2 sequence (Q96KQ7 whole entry): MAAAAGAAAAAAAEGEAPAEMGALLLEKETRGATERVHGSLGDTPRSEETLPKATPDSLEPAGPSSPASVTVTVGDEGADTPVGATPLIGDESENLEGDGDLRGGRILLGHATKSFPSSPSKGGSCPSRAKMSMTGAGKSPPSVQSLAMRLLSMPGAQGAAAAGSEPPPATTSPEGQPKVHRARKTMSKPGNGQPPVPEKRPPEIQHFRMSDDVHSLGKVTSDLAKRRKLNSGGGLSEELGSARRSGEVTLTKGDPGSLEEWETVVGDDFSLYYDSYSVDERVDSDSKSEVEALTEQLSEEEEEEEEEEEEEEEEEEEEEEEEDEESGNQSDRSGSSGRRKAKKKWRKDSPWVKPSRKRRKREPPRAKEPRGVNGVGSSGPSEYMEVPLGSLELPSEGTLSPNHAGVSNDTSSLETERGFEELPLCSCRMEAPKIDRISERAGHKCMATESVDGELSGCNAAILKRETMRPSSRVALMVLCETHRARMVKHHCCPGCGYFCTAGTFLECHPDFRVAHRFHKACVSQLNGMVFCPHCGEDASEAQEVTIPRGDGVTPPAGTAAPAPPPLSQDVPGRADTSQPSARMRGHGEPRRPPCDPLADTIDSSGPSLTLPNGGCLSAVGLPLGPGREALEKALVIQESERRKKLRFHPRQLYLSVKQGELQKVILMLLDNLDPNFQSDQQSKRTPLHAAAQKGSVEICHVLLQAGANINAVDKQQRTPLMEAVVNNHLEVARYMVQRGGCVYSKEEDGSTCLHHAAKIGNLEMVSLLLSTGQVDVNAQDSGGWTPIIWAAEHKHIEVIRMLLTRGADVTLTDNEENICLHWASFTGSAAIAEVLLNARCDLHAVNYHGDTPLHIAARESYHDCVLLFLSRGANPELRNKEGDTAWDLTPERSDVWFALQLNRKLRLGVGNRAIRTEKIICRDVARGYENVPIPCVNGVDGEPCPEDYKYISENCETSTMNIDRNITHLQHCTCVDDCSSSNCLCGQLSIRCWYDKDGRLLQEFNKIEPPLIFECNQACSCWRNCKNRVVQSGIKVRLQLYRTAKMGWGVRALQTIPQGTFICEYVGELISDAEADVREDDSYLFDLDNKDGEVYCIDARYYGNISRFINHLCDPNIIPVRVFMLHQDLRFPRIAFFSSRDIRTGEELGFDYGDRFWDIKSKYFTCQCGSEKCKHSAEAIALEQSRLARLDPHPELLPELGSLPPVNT

[6] = target: T3, Histone-lysine N-methyltransferase EHMT2 (Homo sapiens) (UniProt Q96KQ7); assay: Inhibition of recombinant His-tagged human G9a expressed in Escherichia coli BL21 (DE3) assessed as residual activity at 10 uM using biotin-labeled histone H3-20 peptide as substrate incubated for 30 mins in presence of [3H]-SAM cofactor by scintillation proximity assay relative to control
T3 sequence (whole entry): T2 sequence (Q96KQ7 whole entry)
Procedure, shortened: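 Single-point profiling used 10 μM inhibitor added to the enzyme, [3H]-SAM and substrate mixture. Methylated substrate was quantified by scintillation proximity assay. Reactions were held at initial rate, with yield under 10% and substrate near Km. Enzyme, [3H]-SAM and substrate final levels are given in the supplement.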

[7] = system: CMK; assay: Antiproliferative activity against human CMK cells assessed as inhibition of cell growth measured after 72 hrs by CellTiter-Glo assay; assay type: functional, cell-based
Procedure, shortened: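 Cells were cultured with the test agent, serially diluted, for 72 h. The control received the same amount of DMSO. Cell viability was then measured, and IC50 values were taken from sensitivity curves.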

Chain of PRMT5/MEP50 complex (O14744 whole entry): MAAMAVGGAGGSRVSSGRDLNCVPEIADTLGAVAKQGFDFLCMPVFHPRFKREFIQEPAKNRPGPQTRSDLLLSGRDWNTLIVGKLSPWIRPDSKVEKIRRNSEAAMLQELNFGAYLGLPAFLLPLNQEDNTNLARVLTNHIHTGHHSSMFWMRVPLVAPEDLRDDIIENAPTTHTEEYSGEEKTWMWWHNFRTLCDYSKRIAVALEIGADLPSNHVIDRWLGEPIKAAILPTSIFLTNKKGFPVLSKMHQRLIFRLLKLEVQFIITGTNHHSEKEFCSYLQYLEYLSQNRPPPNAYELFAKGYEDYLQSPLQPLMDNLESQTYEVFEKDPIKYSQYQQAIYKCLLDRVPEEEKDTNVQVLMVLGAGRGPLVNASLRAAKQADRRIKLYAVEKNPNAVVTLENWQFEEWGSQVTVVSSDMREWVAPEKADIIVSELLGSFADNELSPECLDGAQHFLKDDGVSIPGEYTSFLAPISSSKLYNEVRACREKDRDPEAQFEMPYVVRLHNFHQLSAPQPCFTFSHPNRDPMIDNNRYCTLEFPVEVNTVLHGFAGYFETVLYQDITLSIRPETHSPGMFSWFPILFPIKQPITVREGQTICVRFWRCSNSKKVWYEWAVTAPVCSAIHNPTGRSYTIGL
Chain of PRMT5/MEP50 complex (Q9BQA1 whole entry, further chain): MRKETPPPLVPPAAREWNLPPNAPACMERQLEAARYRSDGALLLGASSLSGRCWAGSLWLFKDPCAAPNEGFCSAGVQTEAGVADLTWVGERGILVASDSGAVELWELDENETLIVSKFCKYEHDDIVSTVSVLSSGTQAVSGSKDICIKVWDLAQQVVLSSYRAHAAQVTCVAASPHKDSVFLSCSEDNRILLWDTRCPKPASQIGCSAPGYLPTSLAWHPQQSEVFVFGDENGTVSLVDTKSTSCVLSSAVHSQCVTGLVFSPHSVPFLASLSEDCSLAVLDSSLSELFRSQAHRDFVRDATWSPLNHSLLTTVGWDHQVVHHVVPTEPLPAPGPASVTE
Chain of Protein arginine N-methyltransferase 8 (Q9NR22 whole entry): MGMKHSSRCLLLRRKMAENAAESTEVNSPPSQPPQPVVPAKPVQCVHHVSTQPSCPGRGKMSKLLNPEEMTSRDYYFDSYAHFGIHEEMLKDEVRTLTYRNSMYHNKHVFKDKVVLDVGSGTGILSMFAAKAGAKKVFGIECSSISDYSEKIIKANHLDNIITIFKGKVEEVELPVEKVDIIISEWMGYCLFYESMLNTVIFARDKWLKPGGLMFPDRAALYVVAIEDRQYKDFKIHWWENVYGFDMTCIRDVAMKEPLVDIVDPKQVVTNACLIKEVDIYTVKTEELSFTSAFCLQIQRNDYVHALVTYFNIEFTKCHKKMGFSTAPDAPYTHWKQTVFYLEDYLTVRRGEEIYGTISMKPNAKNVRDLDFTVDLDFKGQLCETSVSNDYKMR
Chain of Protein arginine N-methyltransferase 3 (O60678 whole entry): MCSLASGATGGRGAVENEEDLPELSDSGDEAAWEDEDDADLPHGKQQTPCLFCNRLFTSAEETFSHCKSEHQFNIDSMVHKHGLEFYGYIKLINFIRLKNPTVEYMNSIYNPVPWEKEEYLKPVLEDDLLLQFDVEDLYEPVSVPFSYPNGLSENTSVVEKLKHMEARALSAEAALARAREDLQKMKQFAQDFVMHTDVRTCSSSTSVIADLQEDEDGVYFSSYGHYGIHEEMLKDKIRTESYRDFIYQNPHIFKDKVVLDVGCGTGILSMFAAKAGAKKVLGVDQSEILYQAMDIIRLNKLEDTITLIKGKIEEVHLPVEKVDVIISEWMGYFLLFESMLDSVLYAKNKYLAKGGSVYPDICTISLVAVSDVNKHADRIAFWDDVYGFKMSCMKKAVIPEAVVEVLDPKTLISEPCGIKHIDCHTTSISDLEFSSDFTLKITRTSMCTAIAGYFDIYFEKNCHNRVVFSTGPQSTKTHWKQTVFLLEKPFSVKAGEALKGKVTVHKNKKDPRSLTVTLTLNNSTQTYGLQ

SMILES: N=C(N)c1ccc(Nc2ccc(-c3cc4ccc(C(=N)N)cc4[nH]3)cc2)cc1
- IC50 [1]: 3.4 µM
- IC50 [2]: 27.6 µM
- IC50 [3]: 6.8 µM
- IC50 [4]: 8.2 µM
- IC50 [5]: 3.7 µM
- Activity [6]: 10.5%
- IC50 [7]: 1.31 µM
